Most compounds without a hit are left out; they make up all but 4.3% or so of the library.
CR mimetic SO = lowers age-related superoxide in aged yeast cells; S. cerevisiae aged cells, superoxide DHE fluorescence; active compounds read low; 330,000 compounds, 0.18% hits; superoxide response (% of plate mean), % at 10 µM;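 active = superoxide response under a set limit, about three screen SD below normal, cut at about 65% in these data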;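 note: yeast aged for seven days with compound at 30 °C before DHE staining; 100% = average MFI of all compound-treated wells on the plate with controls excluded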
SR-BI HDL uptake = inhibitors of mouse SR-BI mediated HDL lipid uptake; inhibition, % at 12.5 µM; ldlA[mSR-BI] CHO cells, DiI-HDL uptake fluorescence, 3 h; 320,000 compounds, 0.96% hits; Q61009;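 active = mean replicate inhibition of at least 70% and a set share of replicates each scoring 70 or more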;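 note: 0% = median of neutral control wells and 100% = median of positive control wells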
Target sequence (Q61009 whole entry, looked up): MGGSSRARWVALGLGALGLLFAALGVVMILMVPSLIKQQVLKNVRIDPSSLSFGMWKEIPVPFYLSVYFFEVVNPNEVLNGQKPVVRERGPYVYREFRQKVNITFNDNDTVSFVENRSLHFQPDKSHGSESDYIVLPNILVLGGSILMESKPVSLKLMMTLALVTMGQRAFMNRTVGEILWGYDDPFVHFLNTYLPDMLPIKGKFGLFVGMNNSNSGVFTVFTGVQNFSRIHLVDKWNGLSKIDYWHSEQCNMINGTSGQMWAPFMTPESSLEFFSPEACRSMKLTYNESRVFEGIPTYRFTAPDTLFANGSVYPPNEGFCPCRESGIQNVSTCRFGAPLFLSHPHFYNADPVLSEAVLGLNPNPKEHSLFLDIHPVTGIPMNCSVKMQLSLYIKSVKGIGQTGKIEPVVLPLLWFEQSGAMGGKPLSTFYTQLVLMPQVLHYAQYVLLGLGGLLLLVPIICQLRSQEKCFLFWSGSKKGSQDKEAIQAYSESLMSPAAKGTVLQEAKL
Lipid droplet = modulators of hepatic lipid droplet formation. AML12 mouse hepatocytes, oleate lipid droplets, BODIPY imaging. inhibition, % at 6.5 µM. 240,000 compounds, 0.4% hits;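 active = lipid droplet intensity inhibited by at least 50%, with more than 500 cells counted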
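Test system: AML12 hepatocytes (mouse); reagent: oleate loading, 100 µM; dosing: one dose, 6.5 µM compound; incubation: overnight exposure; signal: fluorescence imaging, 20x objective, two fields per well; read-out basis: % inhibition of corrected integrated BODIPY droplet signal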
SR-BI DiI-HDL act = enhances SR-BI lipid uptake from DiI-HDL; CHO ldlA[mSR-BI] cells, DiI-HDL uptake fluorescence, 3 h; 100 = double the neutral-control signal; activation, % at 12.5 µM; 320,000 compounds, 0.096% hits;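 active = mean replicate activation of at least 60% and every replicate at or above 60%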;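 note: 0% = median plate neutral-control signal and 100% = twice that signal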
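Material: SR-BI-overexpressing, LDLR-lacking CHO cells | Dosing: Single compound concentration, delivered by pin transfer | Probe or stimulus: Labelled HDL, 10 µg/mL | Signal: Bottom-read cell fluorescence after medium removal, ex 550/em 595 nm | Schedule: 3 h, 37 °C | Evaluation: HDL uptake via cellular fluorescence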
SMARCA2 act = activators of SMARCA2 function | AID 652017 | activation, % at 9.1 µM | MG213 cells, MMTV-luciferase reporter, dexamethasone, overnight | 370,000 compounds, 1% hits; in the data active = activation above about 7.8%;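 note: 0% = vehicle wells and 100% = reference activator wells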
AHR act = human AHR activation; AHR-responsive luciferase reporter cells, luminescence; activation, % at 5 µM; 320,000 compounds, 2.5% hits; AID 2796; in the data active = activation above about 47%;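 note: 0% = vehicle wells and 100% = reference agonist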
The depositor's hits bear a star; x = no result shown.

SMILES	CR mimetic SO	SR-BI HDL uptake	Lipid droplet	SR-BI DiI-HDL act	SMARCA2 act	AHR act
O=C(NN=Cc1ccc(O)cc1O)c1ccccc1NS(=O)(=O)c1cccs1	70.4	96.5*	x	-96.5	-0.9	1.1
Nc1ccc2ccc(O)cc2c1	x	22.0	x	-22.0	3.3	x
CCn1c(SCc2ccc(C(C)(C)C)cc2)nnc1-c1ccc(C(C)(C)C)cc1	x	x	x	x	-4.6	x
COC(=O)C1=C(C)N(Cc2ccccc2C(F)(F)F)C(=NCc2ccc3c(c2)OCO3)NC1c1ccccc1C(F)(F)F (configuration not stated)	x	x	x	x	-3.9	x
O=C(NN=Cc1c(O)ccc2ccccc12)c1ccc2c(c1)OCO2	78.3	123.9*	x	-123.9	-4.9	6.0
COc1cc2c(cc1OC)/C(=C/C(=O)c1ccc(OC)c([N+](=O)[O-])c1)NCC2	104.7	85.4*	-8.7	-85.4	6.2	x
C=CCOc1nc(-c2ccncc2)nc2ccccc12	98.1	9.1	x	-9.1	-1.6	51.9*
CCC1(C)OC(=O)N2CCc3c(C)[nH]c4c(C)ccc(c34)C21C (configuration not stated)	107.2	8.1	1.2	-8.1	0.0	61.6*
COc1cc(/C=N/NC(=O)c2cc3ccccc3[nH]2)ccc1O	92.7	41.9	-4.6	-41.9	-3.1	52.9*
CC1=C(CC/C(C)=N/NC(N)=S)C(C)(C)CCC1	102.6	75.6*	-13.5	-75.6	-1.3	3.0
COc1cccc(CO[C@H]2C=C[C@@H](c3ccccc3)O[C@@H]2CO)c1	x	x	x	x	-3.3	x
O=[N+]([O-])c1cc2c(ccc3occc32)o1	x	x	x	x	1.7	x
CCCCCCCCn1c(=O)c(C(=O)OCC)c(O)c2ccccc21	106.3	-10.6	-5.7	10.6	-0.2	-0.1
O=[N+]([O-])c1ccc(Nc2nc(N/N=C\c3ccc4c(c3)OCO4)nc(N3CCCCC3)n2)cc1	104.5	61.9	x	-61.9	1.3	70.5*
Cc1cc(C)n(-c2nc(-c3ccc(Cl)cc3)cs2)n1	93.4	36.1	-7.1	-36.1	-0.4	60.0*
COc1ccc(OC)c(S(=O)(=O)Oc2ccc(N)c3ccccc23)c1	138.5	2.3	x	-2.3	-4.0	61.1*
COc1cc(Cl)c(NC2=CC(=O)C(=O)c3ccccc32)c(OC)c1	166.3	90.4*	x	-90.4	-2.3	28.9
COC(=O)C1=C(C)NC(=O)NC1c1ccc(N2CCC(c3ccccc3)=N2)cc1 (configuration not stated)	103.5	78.3*	4.7	-78.3	-3.4	13.6
O[C@H](COc1cccc(Cl)c1)CN1CCC(C(O)(c2ccccc2)c2ccccc2)CC1	x	x	x	x	-0.3	x
CCn1c(-c2ccc(N(C)C)cc2)nc2ccccc21	89.0	26.3	x	-26.3	-2.1	54.2*
CC(C)C[C@H]1COc2cccc(F)c2S(=O)(=O)N1C	x	x	x	x	4.5	x
CC(C)Oc1ccc(-c2cc(=O)[nH]c(=O)[nH]2)cc1	83.0	-20.6	4.8	20.6	1.6	69.2*
COc1ccc2nc(NC(=O)CSc3nc(SC)ns3)sc2c1	92.3	12.5	-10.2	-12.5	1.3	46.9
COc1cccc(-c2noc(-c3ccc(Cl)nc3)n2)c1	87.4	-8.3	-10.3	8.3	7.3	53.6*
Cc1nnc(NC(=O)CSc2cn(Cc3ccccc3)c3ccccc23)s1	77.0	19.9	x	-19.9	-3.0	5.7
SMILES	CR mimetic SO	SR-BI HDL uptake	Lipid droplet	SR-BI DiI-HDL act	SMARCA2 act	AHR act
CCOC(=O)Cn1cc(CN2C(C(=O)OC)CN(C3CC3)CCS2(=O)=O)nn1 (configuration not stated)	x	x	x	x	-5.4	x
C/C(=C\C(=O)c1ccccc1)NNC(=O)c1ccc(Cl)cc1	98.6	90.8*	9.3	-90.8	1.3	2.0
CS(=O)(=O)N1CCN(c2ccccc2NC(=O)c2cc3ccccc3o2)CC1	92.3	74.6*	-16.6	-74.6	-1.2	32.8
COc1ccc(-c2nnc(SCC(=O)NN=C/C=C\c3ccco3)n2-c2ccc(OC)cc2)cc1	x	x	x	x	-1.6	x
Cc1cccn2cc(-c3ccc(Cl)cc3)nc12	107.9	30.6	-3.8	-30.6	0.4	71.1*
Cc1ccc(Cn2nnc(C(=O)Nc3cc(C)ccc3C)c2N)cc1	114.4	-6.8	-29.8	6.8	-0.2	8.2
CC(C)CN1C(=O)C[C@@]2(C(=O)N(C)c3ccc(NS(=O)(=O)C4CCCCC4)cc32)C1c1ccccc1 (some centres not stated)	x	x	x	x	-2.0	x

High-throughput results deposited in PubChem by several laboratories.
